Experiments:
hERG (Homo sapiens) = assay: Blockade of hERG channel at 10 uM by displacement of MK-0499 binding
[1] = target: Cav1.2 (voltage-dependent L-type calcium channel subunit alpha-1C) (Homo sapiens, UniProt Q13936); assay: Blockade of Cav1.2 channel at 10 uM by fluorescent calcium-influx assay
How it was run: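 Cav1.2 (L-type) channel block measured with a fluorescent calcium-influx FLIPR assay. Results are reported as % inhibition at 10 μM test concentration.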

[2] = target: T1, Voltage-dependent N-type calcium channel subunit alpha-1B (Homo sapiens, UniProt Q00975); assay: Blockade of Cav2.2 channel at 10 uM by fluorescent calcium-influx assay
How it was run: (§1)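 […] Cav2.2 channel block measured in vitro with a fluorescent calcium-influx (FLIPR) assay. Results are reported as % inhibition at 10 μM, with an IC50 (μM) for selected compounds.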
Target sequence in this assay (Q00975 whole entry, looked up): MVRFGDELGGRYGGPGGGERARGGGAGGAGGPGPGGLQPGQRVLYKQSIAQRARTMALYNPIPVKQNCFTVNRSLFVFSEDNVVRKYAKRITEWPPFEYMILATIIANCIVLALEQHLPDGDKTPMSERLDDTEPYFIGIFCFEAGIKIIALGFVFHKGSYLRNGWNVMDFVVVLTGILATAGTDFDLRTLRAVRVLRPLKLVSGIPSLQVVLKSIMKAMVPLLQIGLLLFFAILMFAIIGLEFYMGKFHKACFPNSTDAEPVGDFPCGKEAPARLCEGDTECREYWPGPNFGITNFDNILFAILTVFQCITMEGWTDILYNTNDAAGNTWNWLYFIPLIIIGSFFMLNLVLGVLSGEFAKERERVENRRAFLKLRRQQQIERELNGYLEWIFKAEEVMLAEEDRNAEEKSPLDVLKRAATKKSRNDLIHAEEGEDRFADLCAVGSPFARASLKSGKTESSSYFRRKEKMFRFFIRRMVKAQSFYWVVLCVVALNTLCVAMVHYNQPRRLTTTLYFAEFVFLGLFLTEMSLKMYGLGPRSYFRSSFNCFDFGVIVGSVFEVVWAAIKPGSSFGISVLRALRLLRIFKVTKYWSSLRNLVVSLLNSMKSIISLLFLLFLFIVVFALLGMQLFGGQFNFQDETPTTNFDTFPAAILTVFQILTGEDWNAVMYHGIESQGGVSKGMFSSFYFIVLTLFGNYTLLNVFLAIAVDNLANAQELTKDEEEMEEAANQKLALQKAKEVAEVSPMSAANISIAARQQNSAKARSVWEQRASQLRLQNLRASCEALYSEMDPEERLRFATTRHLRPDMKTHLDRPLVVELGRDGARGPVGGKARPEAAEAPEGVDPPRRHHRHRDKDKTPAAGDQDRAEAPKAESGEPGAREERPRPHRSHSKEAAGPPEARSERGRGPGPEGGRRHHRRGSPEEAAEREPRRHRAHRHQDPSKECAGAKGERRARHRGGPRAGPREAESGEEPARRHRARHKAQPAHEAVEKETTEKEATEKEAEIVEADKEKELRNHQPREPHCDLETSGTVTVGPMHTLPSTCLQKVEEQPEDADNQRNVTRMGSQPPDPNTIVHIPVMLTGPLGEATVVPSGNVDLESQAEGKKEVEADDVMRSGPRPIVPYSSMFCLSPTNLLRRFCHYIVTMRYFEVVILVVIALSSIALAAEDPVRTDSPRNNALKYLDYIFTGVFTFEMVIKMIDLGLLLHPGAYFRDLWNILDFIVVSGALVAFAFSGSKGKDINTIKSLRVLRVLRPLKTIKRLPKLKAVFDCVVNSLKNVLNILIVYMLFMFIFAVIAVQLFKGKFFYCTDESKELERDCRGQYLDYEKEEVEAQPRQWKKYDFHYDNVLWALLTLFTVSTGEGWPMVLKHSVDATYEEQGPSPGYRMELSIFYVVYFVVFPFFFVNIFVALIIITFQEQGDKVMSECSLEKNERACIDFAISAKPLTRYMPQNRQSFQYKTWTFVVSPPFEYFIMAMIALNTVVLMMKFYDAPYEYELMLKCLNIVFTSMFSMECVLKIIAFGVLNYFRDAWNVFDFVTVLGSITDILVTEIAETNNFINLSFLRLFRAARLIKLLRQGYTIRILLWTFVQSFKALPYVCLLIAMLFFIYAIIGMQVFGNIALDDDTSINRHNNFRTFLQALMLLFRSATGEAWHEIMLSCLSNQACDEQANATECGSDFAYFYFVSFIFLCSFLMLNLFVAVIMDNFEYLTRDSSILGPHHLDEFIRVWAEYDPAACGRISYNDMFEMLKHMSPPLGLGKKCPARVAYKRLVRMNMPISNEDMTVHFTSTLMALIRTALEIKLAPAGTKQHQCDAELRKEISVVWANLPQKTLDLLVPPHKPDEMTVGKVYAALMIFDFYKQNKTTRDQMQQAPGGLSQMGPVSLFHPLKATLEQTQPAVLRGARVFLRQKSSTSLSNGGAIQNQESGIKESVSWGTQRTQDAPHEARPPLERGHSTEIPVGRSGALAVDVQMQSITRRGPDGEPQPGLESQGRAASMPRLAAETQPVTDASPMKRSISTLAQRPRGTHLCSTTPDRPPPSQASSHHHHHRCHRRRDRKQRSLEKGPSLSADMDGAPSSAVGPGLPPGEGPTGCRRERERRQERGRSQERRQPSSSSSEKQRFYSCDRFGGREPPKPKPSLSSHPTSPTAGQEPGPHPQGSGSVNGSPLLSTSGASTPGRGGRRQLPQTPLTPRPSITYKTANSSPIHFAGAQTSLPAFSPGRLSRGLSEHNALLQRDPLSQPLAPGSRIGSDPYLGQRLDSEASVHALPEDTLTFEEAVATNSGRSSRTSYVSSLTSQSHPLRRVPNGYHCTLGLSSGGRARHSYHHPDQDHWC

[3] = target: T1, Voltage-dependent N-type calcium channel subunit alpha-1B; assay: Blockade of Cav2.2 channel by fluorescent calcium-influx assay
How it was run: as §1
Target sequence in this assay (Q00975 whole entry): as the sequence (Q00975 whole entry, looked up) above

[4] = target: T2, Nuclear receptor subfamily 1 group I member 2 (Homo sapiens, UniProt O75469); assay: Activity at PXR by induction assay
T2 sequence (O75469 whole entry): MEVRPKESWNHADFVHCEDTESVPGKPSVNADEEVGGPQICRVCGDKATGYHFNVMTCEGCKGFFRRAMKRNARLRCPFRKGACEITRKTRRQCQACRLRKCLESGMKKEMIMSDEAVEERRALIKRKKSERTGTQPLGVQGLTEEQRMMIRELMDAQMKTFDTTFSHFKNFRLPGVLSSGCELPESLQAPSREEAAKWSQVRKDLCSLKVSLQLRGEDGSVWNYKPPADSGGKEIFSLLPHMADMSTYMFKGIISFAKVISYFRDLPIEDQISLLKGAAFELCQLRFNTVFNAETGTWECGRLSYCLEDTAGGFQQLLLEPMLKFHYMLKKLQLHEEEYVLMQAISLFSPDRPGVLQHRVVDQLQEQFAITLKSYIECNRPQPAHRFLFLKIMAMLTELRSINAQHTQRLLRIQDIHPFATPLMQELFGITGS

[5] = Oral bioavailability in rat at 3 mg/kg; type: ADME, organism-based; details: in vivo
How it was run: (§2)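 Rat PK with 1.0 mg/kg IV and 3.0 mg/kg PO doses, based on plasma analysis. Parameters: Cmax, dose-normalized AUC (μM h kg/mg), plasma clearance (mL/min/kg), Vdss (L/kg), T1/2 (h) and oral bioavailability (%).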

Rattus norvegicus = assay: Dose normalized AUC in rat at 1 mg/kg, iv and 3 mg/kg, po; type: ADME, organism-based; details: in vivo
How it was run: as §2

[6] = Plasma clearance in rat at 1 mg/kg, iv and 3 mg/kg, po; type: ADME, organism-based
How it was run: as §2

[7] = Half life in rat at 1 mg/kg, iv and 3 mg/kg, po; type: ADME, organism-based; details: in vivo
How it was run: as §2

[8] = Metabolic stability in rat liver microsomes assessed as compound remaining after 60 mins; type: ADME, Microsome; details: read-out: Stability
How it was run: (§3)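 Compounds incubated with human or rat liver microsomes for 60 min. Read-out is the percent of parent compound remaining.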

[9] = Metabolic stability in human liver microsomes assessed as compound remaining after 60 mins; type: ADME, Microsome; details: read-out: Stability
How it was run: as §3

[10] = target: Nav1.5 (sodium channel protein type 5 subunit alpha) (Homo sapiens, UniProt Q14524); assay: Blockade of Nav1.5 channel at 10 uM by fluorescent […] assay

Chain of Cav1.2 (voltage-dependent L-type calcium channel subunit alpha-1C) (Q13936 whole entry): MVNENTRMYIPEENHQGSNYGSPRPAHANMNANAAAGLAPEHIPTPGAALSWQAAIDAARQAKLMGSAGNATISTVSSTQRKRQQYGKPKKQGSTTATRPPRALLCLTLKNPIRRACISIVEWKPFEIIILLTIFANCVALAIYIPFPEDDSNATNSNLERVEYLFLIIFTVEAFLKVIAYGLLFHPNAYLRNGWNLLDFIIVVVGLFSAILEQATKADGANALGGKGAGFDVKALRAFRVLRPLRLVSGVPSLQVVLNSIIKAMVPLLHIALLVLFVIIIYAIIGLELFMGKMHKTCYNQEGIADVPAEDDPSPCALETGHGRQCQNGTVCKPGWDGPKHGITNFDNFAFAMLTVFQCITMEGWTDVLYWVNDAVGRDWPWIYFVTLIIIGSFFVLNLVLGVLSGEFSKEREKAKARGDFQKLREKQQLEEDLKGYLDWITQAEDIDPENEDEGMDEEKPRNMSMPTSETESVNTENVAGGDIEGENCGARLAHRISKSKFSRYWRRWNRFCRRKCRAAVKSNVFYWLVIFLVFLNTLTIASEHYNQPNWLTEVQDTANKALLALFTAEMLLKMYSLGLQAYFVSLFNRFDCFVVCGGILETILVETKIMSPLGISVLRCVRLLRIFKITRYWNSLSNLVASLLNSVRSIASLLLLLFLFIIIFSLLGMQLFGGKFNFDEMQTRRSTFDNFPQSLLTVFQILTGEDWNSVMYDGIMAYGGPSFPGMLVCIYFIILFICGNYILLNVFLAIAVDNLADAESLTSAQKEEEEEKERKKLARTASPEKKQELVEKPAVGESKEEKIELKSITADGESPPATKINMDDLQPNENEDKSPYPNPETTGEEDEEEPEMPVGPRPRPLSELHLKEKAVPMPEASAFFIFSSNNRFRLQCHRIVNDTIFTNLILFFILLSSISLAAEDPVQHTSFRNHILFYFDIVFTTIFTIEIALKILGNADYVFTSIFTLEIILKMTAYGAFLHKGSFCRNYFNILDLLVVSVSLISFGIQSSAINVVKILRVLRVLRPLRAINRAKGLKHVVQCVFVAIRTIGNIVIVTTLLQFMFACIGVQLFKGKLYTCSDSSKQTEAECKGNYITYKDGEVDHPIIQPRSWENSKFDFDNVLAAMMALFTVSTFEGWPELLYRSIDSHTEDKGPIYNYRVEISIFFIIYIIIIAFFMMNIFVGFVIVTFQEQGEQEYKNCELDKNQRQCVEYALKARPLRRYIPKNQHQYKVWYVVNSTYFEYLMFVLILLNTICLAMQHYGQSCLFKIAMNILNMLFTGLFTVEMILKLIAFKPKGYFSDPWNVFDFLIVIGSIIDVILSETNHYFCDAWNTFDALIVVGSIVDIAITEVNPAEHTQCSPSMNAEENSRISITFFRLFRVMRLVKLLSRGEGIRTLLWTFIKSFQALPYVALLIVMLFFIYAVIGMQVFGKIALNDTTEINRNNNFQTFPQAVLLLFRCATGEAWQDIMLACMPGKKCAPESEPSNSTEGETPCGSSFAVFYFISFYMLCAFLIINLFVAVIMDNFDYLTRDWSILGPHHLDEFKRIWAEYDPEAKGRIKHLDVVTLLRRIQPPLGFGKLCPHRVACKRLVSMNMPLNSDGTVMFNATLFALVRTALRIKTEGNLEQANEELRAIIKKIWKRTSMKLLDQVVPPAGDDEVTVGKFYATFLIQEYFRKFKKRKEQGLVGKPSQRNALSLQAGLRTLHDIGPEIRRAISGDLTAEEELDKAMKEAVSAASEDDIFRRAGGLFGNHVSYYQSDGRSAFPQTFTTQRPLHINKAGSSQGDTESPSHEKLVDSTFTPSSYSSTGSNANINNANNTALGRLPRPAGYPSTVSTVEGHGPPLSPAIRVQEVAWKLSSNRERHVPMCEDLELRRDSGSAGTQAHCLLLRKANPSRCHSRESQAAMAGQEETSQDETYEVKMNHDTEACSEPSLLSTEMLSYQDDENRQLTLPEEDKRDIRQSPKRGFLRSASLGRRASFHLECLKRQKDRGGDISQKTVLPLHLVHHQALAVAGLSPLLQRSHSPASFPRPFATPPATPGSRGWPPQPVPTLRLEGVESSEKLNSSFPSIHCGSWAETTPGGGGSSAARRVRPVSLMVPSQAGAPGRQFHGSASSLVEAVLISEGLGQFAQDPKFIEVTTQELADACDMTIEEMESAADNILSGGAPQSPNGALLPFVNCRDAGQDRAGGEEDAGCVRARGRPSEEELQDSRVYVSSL

Structure (SMILES) | inhibition at 10 µM [1] [%] | inhibition [2] [%] | IC50 [3] [nM] | EC50 [4] [nM] | further results
Cc1cc(C)cc(-c2cc3cc(C(=O)NC(C)(C)C)ccc3n2CC(C)O)c1 (stereo not given) | 90 | 97 | 680 |  | inhibition at 10 µM (hERG (Homo sapiens)): 64%
CC(C)(C)NC(=O)Cn1c(-c2ccc(F)cc2)cc2cc(C(C)(C)C(=O)NC(C)(C)C)ccc21 | 82 |  |  | > 30000 | 
CC(C)(C)NC(=O)Cn1c(-c2cccc(OC(F)(F)F)c2)cc2cc(C(C)(C)C(=O)NC(C)(C)C)ccc21 | 93 |  |  | > 30000 | bioavailability [5]: 26%; AUC (Rattus norvegicus): 0.83 µM·kg·h/mg; clearance [6]: 11 mL/min/kg; half-life [7]: 2.27 h; remaining at 1 h [8]: 22%; remaining at 1 h [9]: 0.82%
CC(C)(C)NC(=O)Cn1c(-c2ccc(F)cc2F)cc2cc(C(C)(C)C(=O)NC(C)(C)C)ccc21 | 93 |  |  | 940 | 
COCCn1c(-c2cc(C)cc(C)c2)cc2cc(C(C)(C)C(=O)NC(C)(C)C)ccc21 | 70 | 99 | 520 |  | 
CC(C)(C)NC(=O)Cn1c(C(=O)NC(C)(C)C)cc2cc(C(C)(C)C(=O)NC(C)(C)C)ccc21 | 24 |  |  | 6640 | 
Cc1cc(C)cc(-c2cc3cc(C(C)(C)C(=O)NC(C)(C)C)ccc3n2C(=O)OC(C)(C)C)c1 |  | 59 |  |  | 
CC(C)(C)NC(=O)C(c1ccccn1)n1ccc2cc(C(C)(C)C(=O)NC(C)(C)C)ccc21 (stereo not given) | 64 |  |  | 600 | 
CC(C)(C)NC(=O)Cn1c(C(C)(C)C)cc2cc(C(C)(C)C(=O)NC(C)(C)C)ccc21 | 47 |  |  | 570 | 
Cc1cc(C)cc(-c2cc3cc(C(C)(C)C(=O)NC(C)(C)C)ccc3n2CC(=O)OC(C)(C)C)c1 | 48 | 91 | 660 |  | inhibition at 10 µM (hERG (Homo sapiens)): 60%
Cc1cc(C)cc(-c2cc3cc(C(C)(C)C(=O)N(C)C)ccc3n2CC(C)O)c1 (stereo not given) | 52 | 89 | 870 |  | 
CC(C)(C)NC(=O)Cn1c(-c2cc(F)cc(C(F)(F)F)c2)cc2cc(C(C)(C)C(=O)NC(C)(C)C)ccc21 | 88 |  |  | > 30000 | 
COc1ccccc1-c1cc2cc(C(C)(C)C(=O)NC(C)(C)C)ccc2n1CC(=O)NC(C)(C)C | 60 |  |  | 740 | 
Cc1cc(C)cc(-c2cc3cc(C(C)(C)C(=O)NC(C)(C)C)ccc3n2CC(=O)NC(C)(C)C)c1 | 78 | 98 | 190 | > 30000 | inhibition at 10 µM (hERG (Homo sapiens)): 33%
Cc1cc(C)cc(-c2cc3cc(C(C)(C)C(=O)NC(C)(C)C)ccc3n2Cc2ccc(Cl)cc2)c1 |  | 36 |  |  | 
Cc1cc(C)cc(-c2cc3cc(C(C)(C)C(=O)NCC(F)(F)F)ccc3n2CC(C)O)c1 (stereo not given) |  | 91 | 1170 |  | 
Cc1cc(C)cc(-c2cc3cc(C(C)(C)C(=O)NC4CC4)ccc3n2CC(C)O)c1 (stereo not given) |  | 89 | 1150 |  | 
Cc1cc(C)cc(-c2cc3cc(C(C)(C)C(=O)NC(C)(C)C)ccc3[nH]2)c1 |  | 78 |  |  | 
CC(C)(C)NC(=O)Cn1c(-c2ccccc2)cc2cc(C(C)(C)C(=O)NC(C)(C)C)ccc21 | 79 |  |  | 1810 | 
CCCN[C@@H](C)c1c(-c2cc(C)cc(C)c2)[nH]c2ccc(C(C)(C)C(=O)N3C4CCC3CC4)cc12 | 62 |  | 880 |  | inhibition at 10 µM [10]: 44%
Cc1cc(C)cc(-c2cc3cc(C(C)(C)C(=O)NC(C)(C)C)ccc3n2Cc2c(C)noc2C)c1 |  | 99 | 540 |  | inhibition at 10 µM (hERG (Homo sapiens)): 65%
Cc1cc(C)cc(-c2cc3cc(C(C)(C)CO)ccc3n2CC(C)O)c1 (stereo not given) | 32 | 44 |  |  | 
CC(C)(C)NC(=O)Cn1c(-c2cc(C(F)(F)F)cc(C(F)(F)F)c2)cc2cc(C(C)(C)C(=O)NC(C)(C)C)ccc21 | 61 |  |  | 10800 | 
CC(C)(C)NC(=O)Cn1c(-c2ccccc2OC(F)(F)F)cc2cc(C(C)(C)C(=O)NC(C)(C)C)ccc21 | 79 |  |  | > 30000 | bioavailability [5]: 38%; AUC (Rattus norvegicus): 0.57 µM·kg·h/mg; clearance [6]: 21 mL/min/kg; half-life [7]: 2.68 h; remaining at 1 h [8]: 2.5%; remaining at 1 h [9]: 0.04%
CCOC(=O)C(C)(C)c1ccc2c(c1)c([C@H](C)CO)c(-c1cc(C)cc(C)c1)n2C(=O)OC(C)(C)C | 40 |  | 600 |  | inhibition at 10 µM [10]: 25%
COC(=O)C(C)(C)c1ccc2c(c1)cc(-c1cc(C)cc(C)c1)n2CC(C)O (stereo not given) | 64 | 70 |  |  | 
Cc1cc(C)cc(-c2cc3cc(OC(F)(F)F)ccc3n2CC(C)O)c1 (stereo not given) | 43 | 36 |  |  | 

Source: ChEMBL document CHEMBL1641497, “A potent and selective indole N-type calcium channel (Ca(v)2.2) blocker for the treatment of pain” (Bioorg Med Chem Lett, 2011)
